The test addresses Serotonin 2 (5-HT2) receptor (Rattus norvegicus) (UniProt P30994+P08909+P14842). The test is described as follows: Binding affinity to the 5-hydroxytryptamine 2 receptor assayed by antagonism of serotonin-induced contractions in the rat jugular vein. The essentials:
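Jugular vein rings mounted in organ baths of modified Krebs solution and equilibrated 1–2 h. Control cumulative serotonin contraction curves were run, then tissues were incubated 1 h with antagonist and serotonin curves were repeated. For each antagonist concentration, K_B = [B]/(dose ratio − 1), where dose ratio = agonist ED50 with antagonist / control ED50. Values reported as −log K_B.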
Serotonin 2 (5-HT2) receptor (Rattus norvegicus), sequence (P08909 whole entry, looked up): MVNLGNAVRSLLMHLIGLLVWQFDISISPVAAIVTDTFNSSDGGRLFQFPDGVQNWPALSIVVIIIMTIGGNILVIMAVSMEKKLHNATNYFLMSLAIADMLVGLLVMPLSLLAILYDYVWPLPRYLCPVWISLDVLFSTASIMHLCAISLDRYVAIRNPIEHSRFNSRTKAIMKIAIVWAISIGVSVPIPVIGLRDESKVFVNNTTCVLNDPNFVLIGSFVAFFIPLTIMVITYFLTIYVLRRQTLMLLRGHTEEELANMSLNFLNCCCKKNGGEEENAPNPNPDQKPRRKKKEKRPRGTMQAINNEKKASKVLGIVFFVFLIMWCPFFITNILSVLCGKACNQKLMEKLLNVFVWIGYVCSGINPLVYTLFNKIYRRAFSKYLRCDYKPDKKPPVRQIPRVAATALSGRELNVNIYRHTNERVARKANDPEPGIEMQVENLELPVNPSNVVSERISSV
Serotonin 2 (5-HT2) receptor (Rattus norvegicus), sequence (P14842 whole entry, looked up): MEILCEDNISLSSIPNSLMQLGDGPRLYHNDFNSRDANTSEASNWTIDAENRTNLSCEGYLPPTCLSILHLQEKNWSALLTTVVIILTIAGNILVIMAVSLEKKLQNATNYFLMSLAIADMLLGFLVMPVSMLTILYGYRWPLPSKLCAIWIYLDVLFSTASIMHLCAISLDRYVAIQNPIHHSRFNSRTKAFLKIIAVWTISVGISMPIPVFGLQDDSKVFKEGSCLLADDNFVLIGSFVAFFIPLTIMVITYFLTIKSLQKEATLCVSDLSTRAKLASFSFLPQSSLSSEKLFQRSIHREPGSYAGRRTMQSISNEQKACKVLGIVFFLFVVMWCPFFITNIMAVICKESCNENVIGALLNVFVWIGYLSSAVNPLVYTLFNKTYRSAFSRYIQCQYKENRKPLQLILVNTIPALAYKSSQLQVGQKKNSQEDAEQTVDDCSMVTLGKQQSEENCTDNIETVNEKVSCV
Serotonin 2 (5-HT2) receptor (Rattus norvegicus), sequence (P30994 whole entry, looked up): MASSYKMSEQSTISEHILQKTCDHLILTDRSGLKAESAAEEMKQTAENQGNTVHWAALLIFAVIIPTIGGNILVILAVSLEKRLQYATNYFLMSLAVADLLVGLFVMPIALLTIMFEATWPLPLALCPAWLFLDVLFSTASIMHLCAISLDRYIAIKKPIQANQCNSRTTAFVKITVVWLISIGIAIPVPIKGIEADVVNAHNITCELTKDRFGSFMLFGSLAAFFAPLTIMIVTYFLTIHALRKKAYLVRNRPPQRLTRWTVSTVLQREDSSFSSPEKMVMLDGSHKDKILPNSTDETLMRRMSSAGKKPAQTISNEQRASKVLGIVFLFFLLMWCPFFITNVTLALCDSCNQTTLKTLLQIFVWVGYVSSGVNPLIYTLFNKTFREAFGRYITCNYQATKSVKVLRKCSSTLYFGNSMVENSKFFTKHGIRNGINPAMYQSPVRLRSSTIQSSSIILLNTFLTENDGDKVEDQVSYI
As to `CC(C)n1cc2c3c(cccc31)C1C[C@@H](C(=O)OC3CCCC3)CN(C)C1C2` (some centres not stated), the -Log KB amounted to 8.91.
The same measure for `CCN1C[C@H](C(=O)OC2CCCCC2)CC2c3cccc4c3c(cn4C(C)C)CC21` (some centres not stated): 7.81; for `CC(C)n1cc2c3c(cccc31)C1C[C@@H](C(=O)OC3CCOCC3)CN(C)C1C2` (some centres not stated): 9.86; for `CC(C)n1cc2c3c(cccc31)C1C[C@@H](C(=O)OC3CCCCC3)CN(C)C1C2` (some centres not stated): 8.67.
In the case of `CC(C)n1cc2c3c(cccc31)C1C[C@@H](C(=O)OC3CCCCC3=O)CN(C)C1C2` (some centres not stated), the -Log KB came to 9.31.
The value for `CC(C)n1cc2c3c(cccc31)C1C[C@@H](C(=O)OC3CCCCC3O)CN(C)C1C2` (some centres not stated) was 9.47; that for `CCCCN1C[C@H](C(=O)OC2CCCCC2)CC2c3cccc4c3c(cn4C(C)C)CC21` (some centres not stated) was 7.4; that for `CC(C)n1cc2c3c(cccc31)C1C[C@@H](C(=O)OC3CCC3)CN(C)C1C2` (some centres not stated) was 8.22.
In turn, `CC(O)C(C)OC(=O)[C@@H]1CC2c3cccc4c3c(cn4C(C)C)CC2N(C)C1` (some centres not stated) returned a -Log KB of 10.3.
The same measure for `CCCN1C[C@H](C(=O)OC2CCCCC2)CC2c3cccc4c3c(cn4C(C)C)CC21` (some centres not stated): 7.07; for `CN1C[C@H](C(=O)OC2CCCCC2)CC2c3cccc4c3c(cn4C)CC21` (some centres not stated): 8.12.
The same measure for `CC(C)n1cc2c3c(cccc31)C1C[C@@H](C(=O)OC3CCC(=O)CC3)CN(C)C1C2` (some centres not stated): 10.
The same measure for `CC(C)n1cc2c3c(cccc31)C1C[C@@H](C(=O)OC3CCCCCC3)CN(C)C1C2` (some centres not stated): 7.73.
Consider `CN1C[C@H](C(=O)OC2CCCCC2)CC2c3cccc4c3c(cn4Cc3ccccc3)CC21` (some centres not stated), for which the -Log KB was 6.52.
The value for `CCC(CC)n1cc2c3c(cccc31)C1C[C@@H](C(=O)OC3CCCCC3)CN(C)C1C2` (some centres not stated) was 7.31; that for `CC1CCCC(C)C1OC(=O)[C@@H]1CC2c3cccc4c3c(cn4C(C)C)CC2N(C)C1` (some centres not stated) was 7.32; that for `CN1C[C@H](C(=O)OC2CCCCC2)CC2c3cccc4[nH]cc(c34)CC21` (some centres not stated) was 8.05.
The value for `CC(C)n1cc2c3c(cccc31)C1C[C@@H](C(=O)OC3CCC(O)CC3)CN(C)C1C2` (some centres not stated) was 10.2; that for `CC(C)n1cc2c3c(cccc31)C1C[C@@H](C(=O)O[C@H]3CC[C@@H](C)CC3)CN(C)C1C2` (some centres not stated) was 7.69; that for `CC(C)n1cc2c3c(cccc31)C1C[C@@H](C(=O)O[C@H]3CC[C@H](C)CC3)CN(C)C1C2` (some centres not stated) was 7.21.
Compound `CC(C)n1cc2c3c(cccc31)C1C[C@@H](C(=O)OC3CCCCC3)CNC1C2` (some centres not stated) showed a -Log KB of under 6.
In turn, `CC(C)N1C[C@H](C(=O)OC2CCCCC2)CC2c3cccc4c3c(cn4C(C)C)CC21` (some centres not stated) registered a -Log KB of 6.42.

The values are drawn from ChEMBL document CHEMBL1124253, “(8 beta)-Ergoline-8-carboxylic acid cycloalkyl esters as serotonin antagonists: structure-activity study” (J Med Chem, 1988).
